# bovine MsrA act = activates bovine MsrA enzyme. purified bovine MsrA, absorbance read-out. activation, % at 10.6 µM. 360,000 tested, 0.3% active; in the data active means activation above about 7.5%;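 further: 0% = vehicle and 100% = reference activator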
# ARFGAP1 inh = inhibitors of rat ARFGAP1 | Q62848 | Arfgap1-stimulated ARF1 GTP hydrolysis, GDP FP detection | inhibition, % at 16.5 µM | 360,000 tested, 0.26% active | AID 651572;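 active means inhibition above a per-plate limit, mean inhibition of low control wells plus 3 SD, cut at about 25% in these data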;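 further: 0% = DMSO wells with enzyme and 100% = wells lacking Arfgap1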
#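 Material: rat Arfgap1 catalytic domain, aa 1-136; also added: human ARF1(Δ1-17)-GTP substrate; compound dosing: one concentration, 16.5 µM, DMSO 1.26%; incubation: GTP hydrolysis reaction 2 h at 25 °C; measured by: Tracer-displacement fluorescence polarization with EDTA stop, 620/688 nm; evaluation: % inhibition from polarization; repeats: one replicate per compound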
# ASAP1 GAP inh = blocks human ASAP1-stimulated Arf1 GTP hydrolysis | Q9ULH1 | GDP FP detection | inhibition, % at 16.5 µM | 360,000 tested, 0.19% active; in the data active means inhibition above about 25%;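 further: 0% = vehicle with enzyme and substrate and 100% = no enzyme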
# MsrA inhibitor = inhibits bovine methionine sulfoxide reductase A; 360,000 tested, 0.75% active; purified bovine MsrA, absorbance read-out; inhibition, % at 15.5 µM; in the data active means inhibition above about 4.5%;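 further: 0% = vehicle wells with enzyme and 100% = reference inhibitor wells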
# NR1D1 modulator = modulates human Rev-erb alpha binding to DNA; P20393; activity, % at 10 µM; Rev-erbα–FITC-DNA binding, fluorescence polarization, 90 min; 370,000 tested, 0.79% active;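 active means activity above about 14%, limit read from the data; passing the limit was not always enough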;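 further: 0% = DMSO wells with 35 nM protein and 100% = DMSO wells with 750 nM protein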
# HGIII-sPLA2 inh = Blocks human group III sPLA2 activity; Q9NZ20; 370,000 tested, 0.56% active; QFRET BODIPY PC-A2 liposome hydrolysis, fluorescence; AID 743126; inhibition, % at 12.2 µM;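 active means inhibition above mean plus 3 SD of compounds lying within the high and low control bounds, cut at about 19% in these data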;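 further: 0% = median of test compound wells and 100% = no enzyme DMSO wells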
# Target sequence (Q9NZ20 whole entry, looked up): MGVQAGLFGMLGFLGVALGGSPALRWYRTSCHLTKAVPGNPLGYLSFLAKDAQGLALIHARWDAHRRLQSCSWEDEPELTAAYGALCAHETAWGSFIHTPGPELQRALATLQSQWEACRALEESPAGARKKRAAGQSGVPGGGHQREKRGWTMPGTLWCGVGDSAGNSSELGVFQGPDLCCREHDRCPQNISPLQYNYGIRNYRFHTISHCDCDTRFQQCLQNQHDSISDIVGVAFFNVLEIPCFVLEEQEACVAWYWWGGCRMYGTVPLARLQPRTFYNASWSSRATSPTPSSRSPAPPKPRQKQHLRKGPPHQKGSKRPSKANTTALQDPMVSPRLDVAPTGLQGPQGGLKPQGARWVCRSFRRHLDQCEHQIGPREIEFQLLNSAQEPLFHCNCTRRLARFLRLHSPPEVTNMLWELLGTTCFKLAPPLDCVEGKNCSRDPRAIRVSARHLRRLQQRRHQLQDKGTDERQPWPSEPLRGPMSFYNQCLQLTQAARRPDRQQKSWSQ
# NR1D1 mod conf = confirmation of modulators of human Rev-erb alpha DNA binding. activation, % at 25 µM. 3,000 tested, 61% active. Rev-erb alpha FITC-DNA binding, fluorescence polarization, 90 min. shares compounds with NR1D1 modulator. AID 1259319;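 active means activation at or above a set limit, or at least 3 SD above the negative control mean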;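 further: 0% = 35 nM protein with DMSO and 100% = 750 nM protein high control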
# RORg counter = RORgamma DNA-binding activity, dose-response counter-screen; purified RORgamma protein-FITC-DNA binding, fluorescence polarization; 910 tested, 8% active; shares compounds with NR1D1 modulator; IC50, µM;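 active means Compounds whose fitted half-maximal concentration for disrupting protein-DNA binding is below 10 micromolar; the record names Rev-erb in its text, so the target is in doubt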
# * = called active by the depositor; · = no result shown. Most compounds without a hit are left out; they make up all but 2.7% or so of the library.
SMILES,bovine MsrA act,ARFGAP1 inh,ASAP1 GAP inh,MsrA inhibitor,NR1D1 modulator,HGIII-sPLA2 inh,NR1D1 mod conf,others
O=C(N=c1ccn(-c2nc3ccccc3nc2NS(=O)(=O)c2ccccc2)cc1)c1cccs1,-13.3,6.1,9.9,2.0,174.2*,-2.6,144.8*,RORg counter=>40
CCCCN1C(=O)/C(=C/C=C2/CC(C)(C)CN2C)SC1=S,0.1,-1.5,10.2,-0.1,83.6*,-29.0,94.5*,RORg counter=9.78*
Cc1nc(SCC(=O)Nc2ccccc2)c2oc3ccccc3c2n1,-0.3,2.2,-8.8,-0.4,781.5*,-2.5,665.8*,RORg counter=>40
CC[C@@H](CCCc1ccc(F)cc1)CN(Cc1ccc(OC)cc1)S(=O)(=O)c1ccc(C)cc1,·,·,·,·,1.9,5.5,·,
CCOC(=O)CCSc1nc(-c2ccc3c(c2)OCO3)cc(C(F)(F)F)c1C#N,-4.9,-2.5,1.4,1.4,20.6*,1.1,15.2,
CCOc1ccc(S(=O)(=O)NCCC(=O)NCc2ccco2)cc1,-3.0,3.2,-3.9,-1.1,1.3,-2.0,·,
O=C(CN1C(=O)NC(Cc2ccccc2)C1=O)Nc1ccc(OC(F)(F)F)cc1 (stereo not drawn),-0.9,-4.6,-2.1,-1.6,14.5*,-0.9,-7.5,
CCCC(=O)N1CCC[C@]2(CC[C@@H](CCC(C)=O)O2)C1,·,·,·,·,1.1,4.4,·,
Cc1cc(=O)oc2cc(OC(=O)c3ccccc3)ccc12,6.2,-8.2,-7.3,2.2,-4.1,8.3,·,
CCOC(=O)N1CCC(NC(=O)c2cc3c(-c4ccc(OC)c(OC)c4)nn(C)c3s2)CC1,-2.3,2.8,19.5,0.6,5.9,-5.8,·,
CC(C)CC[n+]1ccccc1/C=C/c1ccc(N(C)C)cc1,-3.0,6.0,11.9,1.9,31.6*,-33.5,30.1*,RORg counter=>40
COCC(=O)N[C@@H]1C[C@@H]2O[C@H](CO)CC[C@@H]2O[C@@H]1CCc1ccc(-c2ccccc2)cc1,·,·,·,·,-1.1,-2.5,·,
COC(=O)[C@]12C[C@H](CC(=O)NCCc3ccccc3OC)C(=O)N(CCC3=CCCCC3)C1=C[C@H](C(C)C)O[C@@H]2C1CC1,·,·,·,·,0.4,-2.2,·,
CC(C)(C)c1cc(C(=O)N/N=C/c2ccc(-c3ccccc3[N+](=O)[O-])o2)n[nH]1,-1.3,-1.8,-4.4,1.1,-3.5,-17.8,·,
CNC(C)C#Cc1ccc2oc3cccc(OC)c3c(=O)c2c1 (stereo not drawn),-7.0,1.2,-7.2,0.1,-17.5,-0.1,·,
O=C(Nc1nc(=O)c2ccccc2s1)c1ccc(F)cc1,5.6,-5.7,7.0,0.7,78.7*,1.0,69.7*,RORg counter=>40
O=C1OC(c2ccccc2)=N/C1=C\C=C\c1ccccc1[N+](=O)[O-],-7.1,-8.3,-7.8,2.4,-3.2,-3.8,·,
CC(C)[C@@H](CO)N1Cc2nnn(Cc3ccccc3)c2-c2ccccc2S1(=O)=O,·,·,·,·,-1.1,-4.3,·,
CNC(=O)c1[nH]nc2c1CCc1ccccc1-2,-0.2,-17.8,-2.3,1.0,1.8,-1.1,·,
C=CCN1C(=O)/C(=C\C=C2\N(C)c3ccccc3C2(C)C)SC1=S,-4.6,-0.9,-6.6,-0.2,24.6*,1.7,38.5*,RORg counter=>40
CCOC(=O)c1cc(-c2ccc3c(c2)OCO3)nc2onc(C)c12,-10.0,1.8,-19.4,-0.1,33.2*,-1.8,8.7,
Cc1nc(N2CCN(c3ccccn3)CC2)c2c(C)c(C(=O)N3CCN(c4cccc(Cl)c4)CC3)sc2n1,2.0,-2.3,-0.1,0.5,73.0*,9.6,50.3*,RORg counter=>40
O=C(Nc1nc(=O)c2ccccc2s1)c1ccc(Cl)cc1,-4.9,1.4,12.5,1.3,78.3*,-1.7,107.2*,RORg counter=>40
Nc1ncnc2c1ncn2[C@@H]1O[C@H](C(=O)N[C@@H](CCc2ccccc2)C(=O)N2CCN(C(=O)N3CCCCC3)CC2)[C@@H](O)[C@H]1O,·,6.1,6.4,0.0,-4.2,-1.5,·,
Cc1nn2c3c(cnc2c1-c1ccccc1)C(=O)CC(c1ccccc1)C3 (stereo not drawn),-2.6,2.4,-2.7,0.6,38.6*,8.1,19.5*,
C/C(=N\NC(=O)c1nn(C)c(C)c1Br)c1ccc(NC(=O)c2ccoc2C)cc1,0.5,5.5,6.8,0.8,-2.3,12.6,·,

# Screening data as filed in PubChem.
